Screens from PubChem.
Compounds with a hit are over-represented: about 4.1% of the library has one in this group of screens.
MEKK3 PB1 HTS – modulators (inhibitors or enhancers) of MEK5 binding to human MEKK3 PB1 domain; Q99759; bead-based flow cytometry, Alexa488-MEK5 binding to MEKK3; actives lie on both sides; 0 = blocked by unlabeled MEK5, 100 = vehicle; binding response (% of control), % at 10 µM; 290,000 tested, 1.4% active; AID 1529;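 active means binding response more than 3 SD above or below the average of its plate-row segment, actives on both sides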;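 further: Alexa488 bead fluorescence after subtracting the streptavidin-only scavenger bead signal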
Target sequence (Q99759 whole entry, looked up, the tested form may be a part): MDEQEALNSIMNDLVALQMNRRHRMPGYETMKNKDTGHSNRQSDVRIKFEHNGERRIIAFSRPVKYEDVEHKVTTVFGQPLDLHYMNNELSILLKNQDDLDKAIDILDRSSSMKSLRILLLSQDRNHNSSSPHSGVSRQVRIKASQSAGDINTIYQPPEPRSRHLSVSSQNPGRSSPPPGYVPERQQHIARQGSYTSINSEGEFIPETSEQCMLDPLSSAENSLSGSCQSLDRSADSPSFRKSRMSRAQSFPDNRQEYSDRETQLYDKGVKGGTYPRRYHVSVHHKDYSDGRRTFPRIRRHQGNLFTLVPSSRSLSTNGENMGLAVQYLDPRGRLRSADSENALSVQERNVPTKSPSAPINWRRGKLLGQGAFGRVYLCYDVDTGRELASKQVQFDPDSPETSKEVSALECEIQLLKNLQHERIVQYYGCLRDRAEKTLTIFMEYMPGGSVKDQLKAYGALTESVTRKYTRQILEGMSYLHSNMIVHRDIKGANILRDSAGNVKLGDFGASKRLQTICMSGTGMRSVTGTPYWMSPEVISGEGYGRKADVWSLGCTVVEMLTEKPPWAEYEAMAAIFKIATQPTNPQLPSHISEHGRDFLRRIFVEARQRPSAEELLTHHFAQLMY
T cruzi inh – blocks replication of Trypanosoma cruzi; T. cruzi beta-gal in NIH3T3, luminescence, 90 h; inhibition, % (no concentration beside the values); 300,000 tested, 1.4% active; AID 1885;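 active means mean inhibition across valid replicates above about 55%, limit read from the data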;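 further: signal also drops with host cell toxicity which is not excluded here; 0% = plate median of DMSO wells and 100% = zero luminescence signal; higher percent means less beta-gal luminescence so fewer parasites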
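System – NIH/3T3 host cells with β-galactosidase reporter T. cruzi · Doses – single 50 nL compound addition per well in DMSO · Reagent – 5000 T. cruzi trypomastigotes/well · Medium – Low-serum DMEM with 2% FBS · Timing – ≥90 h infection period, 3 h prior cell attachment · Evaluation – parasite load inhibition, % · Technique – GalScreen luminescence, 60 min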
MEKK2mut PB1 HTS – signal of MEK5 binding to mutant human MEKK2 PB1 domain; percent response, % at 10 µM; AID 1530; bead flow cytometry, Alexa488-MEK5 binding to MEKK2 mutant; 290,000 tested, 0.35% active; in the data active means percent response above about 24%, passing the limit was not always enough
FID counter – counter-screen for HCV NS3 helicase inhibitors: DNA intercalator displacement | AID 1845 | inhibition, % at 7.9 µM | DNA fluorescent intercalator displacement, fluorescence | 290,000 tested, 0.17% active; in the data active means inhibition above about 37%;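 further: 0% = vehicle and 100% = reference compound; higher means more ethidium bromide displaced from hairpin DNA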
MEKK2wt PB1 HTS – raises or lowers MEK5 binding to wildtype human MEKK2 PB1 domain; Q9Y2U5; bead flow cytometry, Alexa488-MEK5 binding to MEKK2 WT; actives lie on both sides; binding response (% of control), % at 10 µM; 290,000 tested, 1.1% active; AID 1531; in the data active means binding response below about 67% or above about 130%
HCV NS3 hel inh – HCV NS3 helicase inhibition | inhibition, % at 10.9 µM | 290,000 tested, 0.56% active | NS3 helicase DNA unwinding, Cy5 molecular beacon fluorescence | AID 1800;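 active means inhibition above the mean of all tested compounds plus 3 SD, set per campaign, cut at about 35% in these data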;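 further: 0% = DMSO wells and 100% = thioflavine S control wells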
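System: Hepatitis C virus NS3 helicase domain fragment enzyme | Reagent: Annealed dual-labelled DNA beacon duplex, ATP-started | Compound dosing: 10.9 µM single point, 0.8% DMSO | Incubation: 1 h reaction at 25 °C, ATP-initiated | Technique: Cy5 fluorescence | Evaluation: Percent inhibition from t60/t0 fluorescence ratio | Benchmarks: Low DMSO, high thioflavine S at 110 µM | Replication: Singlicate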
Active calls of the source: *; · = no result shown; [ ] = another dose, or the depositor's remark.

SMILES	MEKK3 PB1 HTS	T cruzi inh	MEKK2mut PB1 HTS	FID counter	MEKK2wt PB1 HTS	HCV NS3 hel inh
O=CC1=C(N2CCOCC2)/C(=C/c2ccc(Cl)cc2)CC1	102	3	4	-13	102	8
CC1(C)Cc2c(c(-c3ccccc3)[nH]c(=O)c2C#N)CS1	105	5	5	-2	107	-5
COc1cccc(CN2CCCC(C(=O)Nc3ccc(-c4cscn4)cc3)C2)c1 (configuration not stated)	101	8	2	32	116	-26
CN(C)c1ccc(C2N(c3ccc(F)cc3)C(=O)C3CCCN32)cc1 (configuration not stated)	92	-6	19	0	18*	-8
CCOC(=O)C1=C(C)n2c(s/c(=C/c3cccc([N+](=O)[O-])c3)c2=O)=NC1c1ccc(O)c(OC)c1 (configuration not stated)	102	70*	3	2	94	3
Cc1noc(C)c1C(=O)OCC(=O)NC(=O)NC12CC3CC(CC(C3)C1)C2	99	-9	0	-6	97	0
Fc1ccccc1C1c2[nH]c3ccccc3c2CCN1Cc1cccn1-c1ncccn1 (configuration not stated)	110	77*	35	10	132	-12
COc1ccc(C(=O)NCc2ccc(-c3nc4ccccc4s3)cc2)cc1	105	-3	3	-5	100	-4
Cc1ccc(-c2nc(NC(=O)c3nn(C)cc3[N+](=O)[O-])sc2C)cc1C	·	64*	·	-10	·	-4
O=C(C1=C[C@H](c2csc3ccccc23)C[C@H](OCc2ccc(CO)cc2)O1)N1CCN(Cc2ccc3c(c2)OCO3)CC1	98	62*	-1	-15	100	-35
COc1ccc(OCC(=O)Nc2c(C(=O)N3CCN(C)CC3)oc3ccccc23)cc1	104	2	5	8	107	-11
Cc1ccc(-n2nc3c(N4CCC(C(=O)N5CCC(C(N)=O)CC5)CC4)nnc(C)c3c2C)cc1	94	5	-6	7	89	5
CCOC(=O)c1c(NC(=O)COC(=O)c2ccccc2NC)sc(C(=O)N(C)C)c1C	101	59*	4	-41	101	-20
CC(=O)N(CCCc1ccc(C(C)(C)C)cc1)CCCN(C)C	103	73*	4	38*	106	-36
COc1ccc2c(c1)C=C(CN1CCN(C3CCCC3)C(CCO)C1)CO2 (configuration not stated)	·	58*	·	9	·	5
Cc1[nH]c2ccccc2c1C(=O)CSc1nc2cc(S(=O)(=O)N3CCCCC3)ccc2o1	96	57*	-4	-6	91	5
NS(=O)(=O)c1ccc(CCNC(=O)c2coc3ccccc3c2=O)cc1	105	-12	2	-4	106	0
Cc1c(C)n(C)c2ccc(C(=O)NCCCN3CCCCC3)cc12	102	11	25*	14	154*	-4
Oc1c(CN2CCCCC2)cc(COCc2ccccc2)c2cccnc12	106	72*	7	-5	121	6
COC(=O)c1cc(C(=O)Nc2ccc(S(N)(=O)=O)cc2)cc([N+](=O)[O-])c1	103	11	0	3	100	16
C=CCOc1ccc(CN(C)CC(O)COc2cccc3ccccc23)cc1 (configuration not stated)	107	50	14	18	142*	-52
CC1CCN(S(=O)(=O)c2ccc(NC(=O)Cn3nnc(-c4ccccc4F)n3)cc2)CC1	95	69*	-1	3	89	-1
COc1ccc(CC(=O)Nc2ccc(N3CCCC3)c(C)c2)cc1	98	26	-4	-11	33*[inhibitor]	-53
COc1ccccc1-[n+]1c(C)cc(/C=C2\Sc3ccccc3N2C)cc1C	91	56*	6	-1	79	-30
C=CCn1c(=O)c2c(nc3n2CCCN3CCc2ccc(OC)c(OC)c2)n(C)c1=O	105	2	15	-28	109	-12
Cc1c(Cl)cccc1-n1c(SCC(=O)NCc2cccs2)nnc1-c1ccncc1	104	12	3	-35	106	7
CC(=O)Nc1nnc(SCC(=O)N2CCCc3ccccc32)s1	88	-5	-3	2	96	-3
CC(=O)Nc1ccc(CN2CCCC(C(=O)c3ccc(C(F)(F)F)cc3)C2)cc1 (configuration not stated)	93	3	-2	20	98	-8
O=C(Nc1ccccc1-c1nc2ccccc2[nH]1)c1ccc(S(=O)(=O)N2CCCCC2)cc1	110	58*	3	-3	113	5
Cc1c(NC(=S)N2CCN(c3ccc(F)cc3)CC2)c(=O)n(-c2ccccc2)n1C	97	-13	2	-7	100	-2
